Source: PubChem
Rows were chosen to be rich in hits. Some 2.8% of all compounds tested hit in one or more screens of this group.
T cruzi repl = blocks replication of Trypanosoma cruzi; inhibition, % (no concentration beside the values); AID 1885; T. cruzi beta-gal in NIH3T3, luminescence, 90 h; 300,000 compounds, 1.4% hits;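 active means mean inhibition across valid replicates above about 55%, limit read from the data; inconclusive means mean below that limit but half or more replicates reach it; inactive means mean below it, under half of replicates reach it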;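 further: signal also drops with host cell toxicity which is not excluded here; 0% = plate median of DMSO wells and 100% = zero luminescence signal; higher percent means less beta-gal luminescence so fewer parasites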
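Read-out: Parasite load inhibition, % | Test system: Mouse NIH/3T3 fibroblasts infected with β-gal-expressing T. cruzi Tulahuen C4 | Amount: 5,000 cells/well | Medium: DMEM, 2% fetal bovine serum | Signal: GalScreen β-gal luminescence, detergent lysis, 60 min | Timing: 3 h attach, ≥90 h co-culture | Also added: Tulahuen C4 trypomastigotes, 5000/well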
AI-2 QS mod = modulates the Vibrio harveyi AI-2 quorum sensing system; Vibrio harveyi JMH597 AI-2 luminescence/OD600 ratio, 9 h; hits give low values; strain lacks LuxN and CqsS sensors; 0 = neutral-control median; activity change, % at 7.5 µM; 300,000 compounds, 0.4% hits; AID 2094; in the data active means activity change below about -75%, passing the limit was not always enough; inconclusive means no clear call, values can overlap the other calls;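 further: luminescence divided by OD600 gain over 9 h not by final OD600 alone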
PP1 counter = counter-screen for PP5 inhibitors: inhibitors of human PP1-alpha; 320,000 compounds, 0.9% hits; inhibition, % at 6.7 µM; purified PP1alpha, OMFP fluorescence;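 active means inhibition above the mean inhibition of all tested compounds plus 3 SD, computed separately for each screening campaign, cut at about 15% in these data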
p-CIP stab down = p/CIP protein destabilization; decrease of EGFP signal, % at 10 µM; Q05BA5; F442A p/CIP-EGFP cells, EGFP fluorescence, 16 h; 290,000 compounds, 0.01% hits; AID 1984;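 active means EGFP signal decrease of at least 30% at 10 µM or well 3 SD below plate mean, unless failing retest; inactive means the rest, including hits failing retest or dose response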
UBC13 polyUb = blocks human UBC13 polyubiquitin chain formation; P61088; TR-FRET; inhibition, % at 20 µM; 330,000 compounds, 0.47% hits; AID 485273; in the data active means inhibition above about 45%, passing the limit was not always enough; inconclusive means no clear call, values can overlap the other calls
PP1 confirm = human PP1 phosphatase inhibition, confirmation; 1,900 compounds, 52% hits; AID 2358; purified PP1alpha, OMFP substrate fluorescence; shares compounds with PP1 counter; inhibition, % at 6.7 µM;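 active means mean PP1 inhibition above a set limit taken from the earlier primary screen, cut at about 15% in these data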
PP5 inh counter = counter-screen for PP1 inhibitors: human PP5 phosphatase inhibition. shares compounds with PP1 counter. inhibition, % at 6.7 µM. purified PP5c, OMFP fluorescence. 1,900 compounds, 4% hits;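 active means mean PP5 inhibition over triplicate wells above about 9.5% taken from the earlier PP1 screen, limit read from the data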
Target sequence (P53041 whole entry, looked up): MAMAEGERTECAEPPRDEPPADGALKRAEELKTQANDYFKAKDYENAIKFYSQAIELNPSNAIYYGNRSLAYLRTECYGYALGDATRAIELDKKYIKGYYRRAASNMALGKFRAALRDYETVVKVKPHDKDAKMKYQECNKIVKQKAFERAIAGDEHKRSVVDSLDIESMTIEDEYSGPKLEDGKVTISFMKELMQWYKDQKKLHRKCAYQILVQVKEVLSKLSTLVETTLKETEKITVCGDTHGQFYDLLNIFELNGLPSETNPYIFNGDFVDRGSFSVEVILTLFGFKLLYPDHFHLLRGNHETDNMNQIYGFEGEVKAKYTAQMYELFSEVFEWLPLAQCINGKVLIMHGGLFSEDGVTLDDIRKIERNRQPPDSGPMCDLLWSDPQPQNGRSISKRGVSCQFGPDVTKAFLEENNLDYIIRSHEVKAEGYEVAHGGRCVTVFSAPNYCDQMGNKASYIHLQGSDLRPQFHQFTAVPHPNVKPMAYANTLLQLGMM
Numbers without * were called inactive; ? = inconclusive; / = no result given.

SMILES	T cruzi repl	AI-2 QS mod	PP1 counter	p-CIP stab down	UBC13 polyUb	PP1 confirm	PP5 inh counter
COc1cccc(N/N=C(\C#N)S(=O)(=O)C(C)(C)C)c1	-6	8	-4	-1	-6	/	/
CC(C)NC(=O)NC(=O)CSc1nnc(COc2ccccc2F)n1C(C)C1CC2CCC1C2 (stereo unspecified)	42	4	21*	-5	1	5	3
O=C(O)c1cccc(CSc2nnc(-c3cccnc3)o2)c1	-2	19	/	7	-4	/	/
CCOC(=O)CC(N)c1ccc2c(c1)OCO2 (stereo unspecified)	-17	20	-6	2	2	/	/
Cc1cccc(NC(=O)/C(=C/c2cccc([N+](=O)[O-])c2)NC(=O)c2cccs2)c1	15	17	18*	-8	-3	13	0
Cc1nn(CC(=O)Nc2ccc3c(c2)nc2n3CCN(C3CCCCC3)C2)c(=O)c2ccccc12	18	-15	20*	0	10	6	0
C=CCN(CC=C)S(=O)(=O)c1ccc(C(=O)Nc2nnc(CSC)o2)cc1	-49	60	22*	-4	-4	19*	7
O=C(COc1ccccc1)N1CCN(S(=O)(=O)c2ccc(Br)cc2)CC1	-7	15	22*	-6	-2	-1	0
CCc1noc(C)c1C(=O)Nc1cc(S(=O)(=O)N(CC)CC)ccc1N1CCOCC1	13	5	-5	/	-2	/	/
Cc1ccc2nc(NNC(=O)c3ccc4c(c3)OCCO4)sc2c1	-6	-58	-3	-2	2	/	/
N#Cc1cc([N+](=O)[O-])ccc1NC(=O)CSc1n[nH]c(=O)n1C1CC1	/	/	0	/	-8	/	/
Cc1c(N)cccc1-n1cnnn1	-11	18	0	10	20	/	/
COc1ccccc1/C=N/Nc1cc(C)nc2ccc(C)cc12	4	/	-3	-16	-6	/	/
O=C(Nc1nnc(C2CC2)o1)c1ccc(S(=O)(=O)N2CCc3ccccc3C2)cc1	-21	43	30*	-3	-21	31*	-1
CCCCN(C)C(=O)c1nc2ccccn2c1CN1CCN(c2cnccn2)CC1	-1	17	19*	1	6	-1	-1
O=[N+]([O-])c1ccc(-c2ccc(/C=N/Nc3nc(N4CCCC4)nc(N4CCCC4)n3)o2)cc1	42	10	-4	-27	-22	/	/
CCOC(=O)c1c(NC(=O)C2C3CCC(O3)C2C(=O)O)sc(C)c1-c1ccc(C)cc1 (stereo unspecified)	3	5	20*	-8	-3	13	13*
Cc1ccc(SCc2cc(=O)n(C)[nH]2)cc1	-6	11	-1	-25	-4	/	/
COc1ccc(C)c2sc(N(CCCN(C)C)C(=O)c3ccc(S(=O)(=O)N4CCc5ccccc5C4)cc3)nc12	50	5	5	/	/	/	/
O=C(O)C1C2CCC(O2)C1C(=O)Nc1ccc(F)cc1 (stereo unspecified)	-3	23	31*	0	-2	11	8
Cc1ccc2nc(N(CCCN(C)C)C(=O)CS(=O)(=O)c3ccccc3)sc2c1	45	-6	3	/	5	/	/
Cc1cccc(N2C(=O)C(O)=C(C(=O)c3cccs3)C2c2ccc(C(C)C)cc2)n1 (stereo unspecified)	7	26	23*	-7	-12	19*	-3
Cc1ccsc1C(=O)N1CCCC(N2CCN(c3cccc(Cl)c3)CC2)C1 (stereo unspecified)	14	11	1	-1	-1	/	/
O=C(CN1C(=O)/C(=C/c2ccccc2)SC1=S)Nc1ncc(Cc2ccccc2)s1	8	-4	22*	-9	-13	20*	-2
COc1ccc(-n2cc(CN(C)CCO)c(-c3cccc(F)c3)n2)cc1	16	30	-2	-17	12	/	/
SMILES	T cruzi repl	AI-2 QS mod	PP1 counter	p-CIP stab down	UBC13 polyUb	PP1 confirm	PP5 inh counter
Cc1ccc(NC(=O)C(OC(=O)c2ccc(C=O)cc2)c2ccccc2)cc1Cl (stereo unspecified)	12	30	22*	-12	-8	12	-3
COc1cc2ccccc2cc1C(=O)Nc1ccc2oc(=O)ccc2c1	-14	9	24*	-9	0	11	-6
Cc1sc2nc(COC(=O)c3cccc(S(=O)(=O)N(C)c4ccccc4)c3)[nH]c(=O)c2c1C	6	28	21*	-25	-9	25*	-2
O=C(c1ccc(=O)[nH]c1)N(Cc1cccs1)C1(C(=O)NC2CCCC2)CCCCC1	-8	0	19*	4	12	-4	-5
Cc1cccc(N2C(=O)C(Oc3ccc(Cl)cc3Cl)C2C(=O)O)c1C (stereo unspecified)	-9	22	3	2	3	/	/
N#Cc1cccc(NC(=O)CNc2cccc(S(=O)(=O)N3CCCC3)c2)c1	5	0	21*	/	-1	-5	-4
CC(=O)NC(C)C(=O)OCc1ccc(Cl)cc1Cl (stereo unspecified)	-4	33	-4	0	4	/	/
COc1ccc(C(=O)N2CCCC(CCC(=O)NCc3ccccc3F)C2)c(OC)n1 (stereo unspecified)	7	14	-2	-7	5	/	/
Cc1cccc(NC(=O)CN2C(=O)N/C(=C/c3ccc(C)s3)C2=O)c1	-2	6	21*	3	-8	6	-6
COC(=O)c1ccc(CSc2nc3scc(-c4cccs4)c3c(=O)[nH]2)o1	-13	16	22*	-8	-6	9	-2
CCOC(=O)c1c(NC(=O)/C=C/C(=O)O)sc(C)c1-c1ccc(C(C)(C)C)cc1	57*	13	18*	1	-24	18*	0
COc1ccccc1NS(=O)(=O)c1ccc(NC(=O)N2CCCCC2)cc1	-3	15	1	2	0	/	/
CCOC(=O)N1CCN(C(=O)COC(=O)c2ccccc2NCCO)CC1	-8	0	-5	/	8	/	/
COc1ccc(-c2c[n+]3c4n2CCCCC4=C(c2ccccc2)C3)cc1	62*	33	18*	-12	32	-9	-3
CN(Cc1cccs1)C(=O)C1CC(=O)N(Cc2ccccc2)C1 (stereo unspecified)	1	0	1	/	8	/	/
O=C(c1cc(-c2ccc(Cl)c(Cl)c2)on1)N1CCN(c2ccccc2)CC1	-30	37	-3	-10	-14	/	/
C#CCOCCOCCOCCNc1nc(N2CCN(C(=O)[C@H](Cc3ccc(O)cc3)n3cc([C@@H](N)C(C)CC)nn3)CC2)nc(N2CCN(C(=O)[C@H](Cc3cc4ccccc4[nH]3)n3cc([C@@H](N)Cc4ccc(O)cc4)nn3)CC2)n1 (stereo partly specified)	-14	15	22*	-9	78*	-10	-1
